MMP13 inh = human MMP13 inhibitors, primary screen, biochemical, FRET peptide cleavage | MMP-13 fTHP FRET cleavage, Mca fluorescence | inhibition, % at 4 µM | Collagenase 3 (Homo sapiens), P45452 | 65,000 tested, 0.07% active;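 active = inhibition above the mean of compound-free control plate wells plus 3 SD, cut at about 14% in these data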;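 also: 0% = DMSO wells and 100% = wells with reference MMP-13 inhibitor after basal subtraction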
Ecoli WT expand = growth inhibitors of wild-type E. coli, primary screen, strain BW25113, expanded library, OD600. OD600 absorbance. AID 710, 2007. 98,000 tested, 0.15% active. growth inhibition, % at 100 µM;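 active = growth inhibition above about 50% at one test dose, limit read from the data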;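 also: growth measured after 20 h incubation at 37 °C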
HePTP inh = inhibitors of human HePTP phosphatase, primary screen, biochemical, absorbance, leukemia target. Tyrosine-protein phosphatase non-receptor type 7 (Homo sapiens), P35236. recombinant HePTP phosphatase activity, OD absorbance. inhibition, % at 20 µM. 110,000 tested, 0.64% active. AID 521, 2006; in the data active = inhibition above about 50%;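 also: plate controls were vehicle for no effect and reference inhibitor for full effect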
E coli RNAP = E. coli RNAP inhibitors, biochemical; AID 559, 2006; E. coli RNA polymerase, fluorescence transcription assay; 62,000 tested, 0.2% active; DNA-directed RNA polymerase subunit beta (Escherichia coli (strain K12)), P0A8V2; inhibition, %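 (tested at 10 µM)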; in the data active = inhibition above about 20%;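 also: 0% = enzyme without compound and 100% = no enzyme blank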
Ecoli tolC = growth inhibitors of E. coli tolC mutant, primary screen, strain BW25113 ΔtolC::kan, 384-well; growth inhibition, % at 10 µM (by protocol); OD615; 65,000 tested, 2.2% active;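 active = growth inhibition at or above a cutoff equal to the mean over every tested compound plus 3 SD, cut at about 60% in these data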;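 also: growth measured after 20 h incubation at 37 °C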
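Test system – E. coli BW25113 ΔtolC::kan, tolC deletion mutant strain · Detection – OD at 615 nm · Buffer or medium – LB with kanamycin 50 µg/mL · Times – 20 h compound exposure of bacteria at 37 °C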
AP ELISA ortho = alternative complement pathway inhibitors, primary screen, biochemical, ELISA, human serum, orthogonally pooled compounds. LPS-coated ELISA, C3 deposition; tested in compound mixtures. AID 1235, 2008. inhibition, % at 5 µM. 62,000 tested, 0.08% active;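 active = inhibition above 30% in each of the two pooled mixtures holding the compound, so the lower value exceeds 30%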;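 also: 0% = serum in Mg-EGTA without compound and 100% = EDTA serum blank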
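Assay system: human serum alternative complement pathway, C3 deposition on LPS-coated wells; Dosing: 5 µM per compound in ten-compound mixtures; Detection: Anti-C3 ELISA, OD 450 nm; Buffer or medium: Mg2+-EGTA GVB++ buffer containing human serum at 1:15 dilution; Timing: 1 h at 37 °C; Replication: two different pools per compound.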
* marks the source's active call; other numbers are inactive results; / = not tested or not shown. The entries come from a sample that favours hits as a whole.

SMILES	MMP13 inh	Ecoli WT expand	HePTP inh	E coli RNAP	Ecoli tolC	AP ELISA ortho
CCOc1cc(/C=C2\SC(=Nc3ccc(C)c(Cl)c3)NC2=O)ccc1O	/	/	7	/	/	/
COc1ccc(Cl)cc1N(C)C(=O)CCc1nc(-c2ccc(C)cc2)no1	-6	-24	6	7	90*	0
COc1ccccc1Cc1noc(-c2ccc(OC)c(OC)c2)n1	/	/	-4	/	/	/
CCOc1cccc(C(=O)Nc2nnc(COc3ccc(Br)cc3)s2)c1	/	/	-11	/	/	/
N#Cc1ccc2c(c1)nc1c3cccc4cccc(c(=O)n21)c43	/	/	65*	/	/	/
COc1cccc(/C=N/Nc2nc3nonc3nc2Nc2cccc(C)c2C)c1O	/	/	-2	/	/	/
CCc1c(C)sc(NC(=O)CCc2ccc(OC)cc2)c1C(=O)OC	/	/	104*	/	/	/
CCOC(=O)c1c(-c2cccs2)csc1NC(=O)CN1CC(C)OC(C)C1 (stereo unspecified)	-1	-15	11	7	68*	7
CCCOc1cccc(C(=O)Nc2nc(-c3ccc(F)cc3F)cs2)c1	/	/	95*	/	/	/
CC(=O)NS(=O)(=O)c1ccc(NC(=O)/C=C/c2ccc(F)cc2)cc1	/	/	74*	/	/	/
CC(C)(C)C(=O)/C=C(\N)c1ccncc1	-3	1	1	9	-17	40*
Oc1ccccc1-c1cc(-c2ccccc2)nc(N/N=C/c2ccc(F)cc2)n1	/	/	5	/	/	/
CCOC(=O)c1nnn(-c2nonc2-n2cccc2)c1CN1CCC(C)CC1	-5	4	0	1	70*	6
O=C(Cc1ccccc1)Nc1ccccc1N1CCN(c2ccccc2)CC1	-4	0	6	1	63*	14
COc1ccc(-c2cnc(N)n2CC2CCCO2)cc1 (stereo unspecified)	-4	14	14	13	64*	4
COc1cccc(C(=O)Nc2ccccc2CO)c1	/	/	9	/	/	/
COc1ccccc1N1CCN(C(=O)c2ccc(N(C)C)cc2)CC1	/	/	-9	/	/	/
Cc1nc(N2CCN(c3ccccc3)CC2)nc2c1C(=O)CC(C)C2 (stereo unspecified)	3	1	-3	5	46	-3
COc1ccc2cc(C(c3nnnn3C(C)(C)C)N3CCc4ccccc4C3)c(=O)[nH]c2c1 (stereo unspecified)	-14	-3	12	9	21	-1
